Assay results as given in ChEMBL document CHEMBL4004861, “Novel 2,3-disubstituted quinazoline-4(3H)-one molecules derived from amino acid linked sulphonamide as a potent malarial antifolates for DHFR inhibition” (Eur J Med Chem, 2017).
≈ marks a conversion by molar mass, not a printed value. Each block holds one compound with its values, some of them ahead of it.

How the values were obtained:
Plasmodium falciparum [1] = assay: Antimalarial activity against Plasmodium falciparum; type: functional
Summary of the method: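 Drug stocks diluted in complete medium (RPMI 1640 plus 10% human serum) over seven dilutions, 0.0001 up to 100 mg/mL as printed. Reference antimalarials run as positive controls in every experiment. Percent inhibition at each concentration was calculated against untreated control to give IC50.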

Plasmodium falciparum [2] = assay: Antimalarial activity against Plasmodium falciparum assessed as reduction in parasitic LDH activity by Malstat reagent based spectrophotometric method; type: functional
Summary of the method: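 Parasite lactate dehydrogenase (Malstat) read spectrophotometrically at 650 nm. Compounds were in RPMI 1640 with 10% human serum, seven dilutions.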

Dihydrofolate reductase = biological target: T1, Dihydrofolate reductase (Bos taurus, UniProt P00376); assay: Inhibition of bovine liver DHFR using FH2 as substrate preincubated for 2 mins followed by substrate addition in presence of NADPH
T1 sequence (P00376 whole entry): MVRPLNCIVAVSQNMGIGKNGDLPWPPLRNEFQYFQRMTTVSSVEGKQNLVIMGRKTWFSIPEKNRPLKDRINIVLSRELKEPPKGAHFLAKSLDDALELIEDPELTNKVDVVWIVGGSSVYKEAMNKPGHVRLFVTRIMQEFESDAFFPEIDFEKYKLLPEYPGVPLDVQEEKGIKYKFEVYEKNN

Vero = assay: Cytotoxicity against African green monkey Vero cells assessed as reduction in cell viability up to 15 ug/ml after 72 hrs by MTT assay; type: cell-based; conditions: chlorocebus sabaeus
Summary of the method: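 Vero cells were exposed to compounds for 72 h at 37 °C, with MTT conversion to formazan read at 540 nm. Viability was calculated relative to cells treated with 0.1% DMSO medium. Triplicate treatments; IC50 derived. Cells were tested up to 15 µg/mL.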

[3] = Selectivity index, ratio of CC50 for RBC (unknown origin) to EC50 for Plasmodium falciparum infected in RBC
Summary of the method: (§1)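 MTT reduction, run in parallel on infected and on normal uninfected RBC cultures and read at 565 and 690 nm. Compounds were in RPMI 1640 with 10% human serum, seven dilutions. Drug-free, parasite-free RBC cultures were set as maximum activity, with untreated, uninfected and cell-free controls. EC50 (parasite) and CC50 (RBC) were derived, and SI = CC50/EC50.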

[4] = Selectivity index, ratio of IC50 for African green monkey Vero cells to IC50 for bovine liver DHFR
Summary of the method: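 Bovine liver DHFR (0.02 units) in 50 mM Tris-HCl pH 7.4 with 50 µM NADPH, compounds in DMSO at final 10⁻¹¹–10⁻⁵ M, total volume 2.0 ml. Mixture held 2 min at room temperature, then started with 25 µM FH2, and ΔA/min at 340 nm recorded. […] SI = Vero IC50 / DHFR IC50, triplicate averages.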

Plasmodium falciparum [5] = assay: Antimalarial activity against Plasmodium falciparum infected in RBC after 5 days by MTT assay; type: functional; summary of the method: as §1

SMILES: CC(C)CC(NS(=O)(=O)c1ccc(N)cc1)c1nc2ccccc2c(=O)n1-c1ccccc1Cl (stereo not drawn)
IC50 (Plasmodium falciparum [1]): 0.136 µg/mL (≈ 0.274 µM)

SMILES: CC(C)CC(NS(=O)(=O)c1ccc(N)cc1)c1nc2ccccc2c(=O)n1-c1ccc([N+](=O)[O-])cc1 (stereo not drawn)
IC50 (Plasmodium falciparum [1]): 0.84 µg/mL (≈ 1.65 µM)

SMILES: CCc1nc(N)nc(N)c1-c1ccc(Cl)cc1 [PYRIMETHAMINE]
IC50 (Plasmodium falciparum [1]): 0.25 µg/mL (≈ 1.01 µM)

SMILES: CC(C)CC(NS(=O)(=O)c1ccc(N)cc1)c1nc2ccccc2c(=O)n1-c1ccccc1[N+](=O)[O-] (stereo not drawn)
IC50 (Plasmodium falciparum [1]): 0.92 µg/mL (≈ 1.81 µM)

SMILES: COc1cc(Cc2cnc(N)nc2N)cc(OC)c1OC [TRIMETHOPRIM]
IC50 (Plasmodium falciparum [1]): 0.38 µg/mL (≈ 1.31 µM)

SMILES: CC(C)CC(NS(=O)(=O)c1ccc(N)cc1)c1nc2ccccc2c(=O)n1Nc1ccccc1 (stereo not drawn)
IC50 (Plasmodium falciparum [1]): 1.05 µg/mL (≈ 2.2 µM)

SMILES: CCN(CC)CCCC(C)Nc1ccnc2cc(Cl)ccc12 (stereo not drawn) [CHLOROQUINE]
IC50 (Dihydrofolate reductase): 31.3 nM
EC50 (Plasmodium falciparum [5]): 28.97 ppm

SMILES: COc1ccccc1-n1c(C(CC(C)C)NS(=O)(=O)c2ccc(N)cc2)nc2ccccc2c1=O (stereo not drawn)
IC50 (Plasmodium falciparum [1]): 0.72 µg/mL (≈ 1.46 µM)

SMILES: COc1ccc(-n2c(C(CC(C)C)NS(=O)(=O)c3ccc(N)cc3)nc3ccccc3c2=O)cc1 (stereo not drawn)
IC50 (Plasmodium falciparum [2]): 8317 ppm
IC50 (Dihydrofolate reductase): 97.4 nM
Activity (Vero): Non-Toxic
Ratio CC50/EC50 [3]: 19500
Ratio IC50 [4]: 312.5
IC50 (Plasmodium falciparum [1]): 0.068 µg/mL (≈ 0.138 µM)
EC50 (Plasmodium falciparum [5]): 1009 ppm

Second part, led by results:

IC50 (Plasmodium falciparum [1]): 0.67 µg/mL (≈ 1.41 µM)
SMILES: Cc1ccc(-n2c(C(CC(C)C)NS(=O)(=O)c3ccc(N)cc3)nc3ccccc3c2=O)cc1 (stereo not drawn)

IC50 (Plasmodium falciparum [2]): 3380 ppm
IC50 (Dihydrofolate reductase): 168 nM
IC50 (Plasmodium falciparum [1]): 0.068 µg/mL (≈ 0.126 µM)
SMILES: CC(C)CC(NS(=O)(=O)c1ccc(N)cc1)c1nc2ccccc2c(=O)n1-c1ccccc1Br (stereo not drawn)
Activity (Vero): Non-Toxic
Ratio CC50/EC50 [3]: 20.6
Ratio IC50 [4]: 164.83
EC50 (Plasmodium falciparum [5]): 2831 ppm

IC50 (Plasmodium falciparum [1]): 0.78 µg/mL (≈ 1.54 µM)
SMILES: CC(C)CC(NS(=O)(=O)c1ccc(N)cc1)c1nc2ccccc2c(=O)n1-c1cccc([N+](=O)[O-])c1 (stereo not drawn)

IC50 (Plasmodium falciparum [1]): 1.01 µg/mL (≈ 2.11 µM)
SMILES: CC(C)CC(NS(=O)(=O)c1ccc(N)cc1)c1nc2ccccc2c(=O)n1-c1ccccc1F (stereo not drawn)

IC50 (Plasmodium falciparum [1]): 0.68 µg/mL (≈ 1.47 µM)
SMILES: CC(C)CC(NS(=O)(=O)c1ccc(N)cc1)c1nc2ccccc2c(=O)n1-c1ccccc1 (stereo not drawn)

IC50 (Plasmodium falciparum [1]): 1.28 µg/mL (≈ 2.69 µM)
SMILES: Cc1cccc(-n2c(C(CC(C)C)NS(=O)(=O)c3ccc(N)cc3)nc3ccccc3c2=O)c1 (stereo not drawn)

IC50 (Plasmodium falciparum [2]): 524.8 ppm
IC50 (Dihydrofolate reductase): 72.4 nM
IC50 (Plasmodium falciparum [1]): 0.068 µg/mL (≈ 0.137 µM)
SMILES: CC(C)CC(NS(=O)(=O)c1ccc(N)cc1)c1nc2ccccc2c(=O)n1-c1cccc(Cl)c1 (stereo not drawn)
Activity (Vero): Non-Toxic
Ratio CC50/EC50 [3]: 50.6
Ratio IC50 [4]: 416.66
EC50 (Plasmodium falciparum [5]): 368.97 ppm

IC50 (Plasmodium falciparum [1]): 0.72 µg/mL (≈ 1.51 µM)
SMILES: Cc1ccccc1-n1c(C(CC(C)C)NS(=O)(=O)c2ccc(N)cc2)nc2ccccc2c1=O (stereo not drawn)

IC50 (Plasmodium falciparum [1]): 0.78 µg/mL (≈ 1.44 µM)
SMILES: CC(C)CC(NS(=O)(=O)c1ccc(N)cc1)c1nc2ccccc2c(=O)n1-c1cccc(Br)c1 (stereo not drawn)

IC50 (Plasmodium falciparum [1]): 0.78 µg/mL (≈ 1.58 µM)
SMILES: COc1cccc(-n2c(C(CC(C)C)NS(=O)(=O)c3ccc(N)cc3)nc3ccccc3c2=O)c1 (stereo not drawn)

IC50 (Plasmodium falciparum [1]): 1.12 µg/mL (≈ 2.33 µM)
SMILES: CC(C)CC(NS(=O)(=O)c1ccc(N)cc1)c1nc2ccccc2c(=O)n1-c1ccc(F)cc1 (stereo not drawn)

IC50 (Plasmodium falciparum [2]): 37240 ppm
IC50 (Dihydrofolate reductase): 161 nM
IC50 (Plasmodium falciparum [1]): 0.068 µg/mL (≈ 0.126 µM)
SMILES: CC(C)CC(NS(=O)(=O)c1ccc(N)cc1)c1nc2ccccc2c(=O)n1-c1ccc(Br)cc1 (stereo not drawn)
Activity (Vero): Non-Toxic
Ratio CC50/EC50 [3]: 15.3
Ratio IC50 [4]: 172.14
EC50 (Plasmodium falciparum [5]): 1909 ppm

IC50 (Plasmodium falciparum [2]): 96.38 ppm
IC50 (Dihydrofolate reductase): 56.3 nM
IC50 (Plasmodium falciparum [1]): 0.068 µg/mL (≈ 0.137 µM)
SMILES: CC(C)CC(NS(=O)(=O)c1ccc(N)cc1)c1nc2ccccc2c(=O)n1-c1ccc(Cl)cc1 (stereo not drawn)
Activity (Vero): Non-Toxic
Ratio CC50/EC50 [3]: 87.7
Ratio IC50 [4]: 535.71
EC50 (Plasmodium falciparum [5]): 115.61 ppm
